Data: ChEMBL document CHEMBL1137295, “Discovery of HIV-1 protease inhibitors with picomolar affinities incorporating N-aryl-oxazolidinone-5-carboxamides as novel P2 ligands” (J Med Chem, 2006)

How the values were obtained:
[1] = target: Human immunodeficiency virus type 1 protease (Human immunodeficiency virus 1, UniProt Q72874, D30N/L63P/N88D); assay: Inhibition of HIV1 protease D30N/L63P/N88D mutant
Procedure, shortened: (§1)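 Protease desalted into 20 mM sodium acetate pH 5, about 50 nM apparent by A280. Preincubated with inhibitor in DMSO 20-30 min at room temperature. Buffer 0.1 M NaOAc, 1 M NaCl, 1 mM EDTA, 1 mM DTT, 2% DMSO, 1 mg/mL BSA, pH 4.7. Read 340/490 nm, 30 °C, ~10 min. Ki by nonlinear fit of initial velocity versus inhibitor concentration.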

[2] = target: Human immunodeficiency virus type 1 protease (Human immunodeficiency virus 1, UniProt Q72874, Q7K); assay: Inhibition of wild type HIV1 protease Q7K mutant; procedure, shortened: as §1
[3] = target: Human immunodeficiency virus type 1 protease (Human immunodeficiency virus 1, UniProt Q72874, G48V/I54V/L10I/L63P/V82A); assay: Inhibition of HIV1 protease L10I/G48V/I54V/L63P/V82A mutant; procedure, shortened: as §1
[4] = target: Human immunodeficiency virus type 1 protease (Human immunodeficiency virus 1, UniProt Q72874, A71V/G73S/I84V/L10I/L63P/L90M); assay: Inhibition of HIV1 protease L10I/L63P/A71V/G73S/I84V/L90M mutant; procedure, shortened: as §1

Compound `CC(C)CN(C[C@@H](O)[C@H](Cc1ccccc1)NC(=O)[C@@H]1CN(c2ccccc2)C(=O)O1)S(=O)(=O)c1ccc(N)cc1` has a Ki [1] of 0.92 nM, a Ki [2] of 0.53 nM and a Ki [3] of 2.08 nM. The Ki [4] was 10.3 nM.
`COc1ccc(S(=O)(=O)N(CC(C)C)C[C@@H](O)[C@H](Cc2ccccc2)NC(=O)[C@H]2CN(c3ccccc3)C(=O)O2)cc1` showed a Ki [2] of 10.7 nM.
Compound `COc1ccc(S(=O)(=O)N(CC(C)C)C[C@@H](O)[C@H](Cc2ccccc2)NC(=O)[C@@H]2CN(c3cccc(F)c3)C(=O)O2)cc1` has a Ki [1] of 0.08 nM, a Ki [2] of 0.083 nM and a Ki [3] of 3.56 nM. It also gave a Ki [4] of 4.94 nM.
Work on `COc1ccc(S(=O)(=O)N(CC(C)C)C[C@@H](O)[C@H](Cc2ccccc2)NC(=O)[C@@H]2CN(c3ccc(C(C)=O)cc3)C(=O)O2)cc1` yielded a Ki [1] of 0.179 nM, a Ki [3] of 0.78 nM and a Ki [4] of 1.94 nM.
Work on `CC(C)CN(C[C@@H](O)[C@H](Cc1ccccc1)NC(=O)[C@@H]1CN(c2cccc(F)c2)C(=O)O1)S(=O)(=O)c1ccc(N)cc1` yielded a Ki [2] of 0.17 nM.
In the case of `CC(=O)c1ccc(N2C[C@@H](C(=O)N[C@@H](Cc3ccccc3)[C@H](O)CN(CC(C)C)S(=O)(=O)c3ccc(N)cc3)OC2=O)cc1`, the Ki [2] is reported as 0.184 nM.
For `CC(C)CN(C[C@@H](O)[C@H](Cc1ccccc1)NC(=O)[C@@H]1CN(c2ccc(F)c(F)c2)C(=O)O1)S(=O)(=O)c1ccc2c(c1)OCO2`, the Ki [2] was 0.085 nM.
With `CC(=O)c1cccc(N2C[C@@H](C(=O)N[C@@H](Cc3ccccc3)[C@H](O)CN(CC(C)C)S(=O)(=O)c3ccc4c(c3)OCO4)OC2=O)c1` the Ki [1] was 0.235 nM, the Ki [2] was 0.006 nM and the Ki [3] was 0.72 nM. It also gave a Ki [4] of 3.51 nM.
`CC(=O)c1cccc(N2C[C@@H](C(=O)N[C@@H](Cc3ccccc3)[C@H](O)CN(CC(C)C)S(=O)(=O)c3ccc(OC(F)(F)F)cc3)OC2=O)c1` was tested, and the Ki [2] was 2 nM.
Work on `COc1cccc(S(=O)(=O)N(Cc2cccs2)C[C@@H](O)[C@H](Cc2ccccc2)NC(=O)[C@@H]2CN(c3ccc(C(C)=O)cc3)C(=O)O2)c1` yielded a Ki [2] of 29.5 nM.
With `COc1ccc(S(=O)(=O)N(CC2CC2)C[C@@H](O)[C@H](Cc2ccccc2)NC(=O)[C@@H]2CN(c3ccc(C(C)=O)cc3)C(=O)O2)cc1` the Ki [2] was 0.8 nM.
`COc1cccc(S(=O)(=O)N(Cc2cccs2)C[C@@H](O)[C@H](Cc2ccccc2)NC(=O)[C@@H]2CN(c3cccc(F)c3)C(=O)O2)c1` showed a Ki [2] of 189 nM.
`CC(=O)c1cccc(N2C[C@@H](C(=O)N[C@@H](Cc3ccccc3)[C@H](O)CN(CC(C)C)S(=O)(=O)c3ccc(N)cc3)OC2=O)c1` showed a Ki [2] of 0.032 nM.
Compound `CC(C)CN(C[C@@H](O)[C@H](Cc1ccccc1)NC(=O)[C@@H]1CN(c2cccc(F)c2)C(=O)O1)S(=O)(=O)c1ccc2c(c1)OCO2` has a Ki [2] of 0.107 nM.
In the case of `COc1ccc(S(=O)(=O)N(CC(C)C)C[C@@H](O)[C@H](Cc2ccccc2)NC(=O)[C@@H]2CN(c3cccc(F)c3)C(=O)O2)cc1F`, the Ki [2] is reported as 0.07 nM.
`COc1cccc(S(=O)(=O)N(CC(C)C)C[C@@H](O)[C@H](Cc2ccccc2)NC(=O)[C@@H]2CN(c3ccccc3)C(=O)O2)c1` was tested, and the Ki [2] was 3.8 nM.
Work on `COc1cccc(S(=O)(=O)N(Cc2cccs2)C[C@@H](O)[C@H](Cc2ccccc2)NC(=O)[C@@H]2CN(c3ccccc3)C(=O)O2)c1` yielded a Ki [2] of 239 nM.
In the case of `CC(=O)c1ccc(N2C[C@@H](C(=O)N[C@@H](Cc3ccccc3)[C@H](O)CN(Cc3cccs3)S(=O)(=O)c3cc(F)c(F)cc3F)OC2=O)cc1`, the Ki [2] is reported as 168 nM.
Compound `CC(C)CN(C[C@@H](O)[C@H](Cc1ccccc1)NC(=O)[C@@H]1CN(c2cccc(C(F)(F)F)c2)C(=O)O1)S(=O)(=O)c1ccc2c(c1)OCO2` has a Ki [2] of 0.016 nM.
Work on `CC(C)CN(C[C@@H](O)[C@H](Cc1ccccc1)NC(=O)[C@@H]1CN(c2ccc(F)c(F)c2)C(=O)O1)S(=O)(=O)c1ccc(N)cc1` yielded a Ki [2] of 0.23 nM.
For `CC(C)CN(C[C@@H](O)[C@H](Cc1ccccc1)NC(=O)[C@H]1CN(c2ccccc2)C(=O)O1)S(=O)(=O)c1ccc(N)cc1`, the Ki [2] was 37.4 nM.
`O=C(N[C@@H](Cc1ccccc1)[C@H](O)CN(Cc1cccs1)S(=O)(=O)c1cc(F)c(F)cc1F)[C@@H]1CN(c2cccc(F)c2)C(=O)O1` gave a Ki [2] of 160 nM.
With `COc1ccc(S(=O)(=O)N(CC(C)C)C[C@@H](O)[C@H](Cc2ccccc2)NC(=O)[C@@H]2CN(c3cccc(C(F)(F)F)c3)C(=O)O2)cc1` the Ki [2] was 0.006 nM.
Work on `COc1ccc(S(=O)(=O)N(CC(C)C)C[C@@H](O)[C@H](Cc2ccccc2)NC(=O)[C@@H]2CN(c3ccccc3)C(=O)O2)cc1` yielded a Ki [2] of 0.1 nM.
With `COc1ccc(S(=O)(=O)N(CC(C)C)C[C@@H](O)[C@H](Cc2ccccc2)NC(=O)[C@@H]2CN(c3ccc(F)c(F)c3)C(=O)O2)cc1` the Ki [1] was 0.152 nM, the Ki [2] was 0.066 nM and the Ki [3] was 1.18 nM. It also gave a Ki [4] of 8.69 nM.
`COc1ccc(S(=O)(=O)N(CC(C)C)C[C@@H](O)[C@H](Cc2ccccc2)NC(=O)[C@@H]2CN(c3cccc(C(C)=O)c3)C(=O)O2)cc1` showed a Ki [1] of 0.039 nM, a Ki [3] of 0.16 nM and a Ki [4] of 3.36 nM.
`COc1ccc(S(=O)(=O)N(CC(C)C)C[C@@H](O)[C@H](Cc2ccccc2)NC(=O)[C@@H]2CN(c3cccc(OC)c3)C(=O)O2)cc1` showed a Ki [2] of 0.045 nM.
`CC(C)CN(C[C@@H](O)[C@H](Cc1ccccc1)NC(=O)[C@@H]1CN(c2cccc(C(F)(F)F)c2)C(=O)O1)S(=O)(=O)c1ccc(N)cc1` showed a Ki [1] of 0.36 nM, a Ki [2] of 0.042 nM and a Ki [3] of 4.42 nM. The Ki [4] was 12.3 nM.
Work on `COc1ccc(S(=O)(=O)N(CC(C)C)C[C@@H](O)[C@H](Cc2ccccc2)NC(=O)[C@@H]2CN(c3ccc(C(C)=O)cc3)C(=O)O2)cc1F` yielded a Ki [2] of 0.08 nM.
`CC(=O)c1ccc(N2C[C@@H](C(=O)N[C@@H](Cc3ccccc3)[C@H](O)CN(CC(C)C)S(=O)(=O)c3ccc4c(c3)OCO4)OC2=O)cc1` showed a Ki [2] of 0.016 nM.
For `COc1ccc(S(=O)(=O)N(CC(C)C)C[C@@H](O)[C@H](Cc2ccccc2)NC(=O)[C@@H]2CN(c3cccc(C(F)(F)F)c3)C(=O)O2)cc1F`, the Ki [2] was 0.072 nM.
For `O=C(N[C@@H](Cc1ccccc1)[C@H](O)CN(Cc1cccs1)S(=O)(=O)c1cc(F)c(F)cc1F)[C@@H]1CN(c2ccccc2)C(=O)O1`, the Ki [2] was 170 nM.
For `COc1ccc(S(=O)(=O)N(CC2CC2)C[C@@H](O)[C@H](Cc2ccccc2)NC(=O)[C@@H]2CN(c3cccc(F)c3)C(=O)O2)cc1`, the Ki [2] was 0.257 nM.
For `COc1ccc(S(=O)(=O)N(CC(C)C)C[C@@H](O)[C@H](Cc2ccccc2)NC(=O)[C@@H]2CN(c3ccc(F)c(F)c3)C(=O)O2)cc1F`, the Ki [2] was 0.343 nM.
`CC(C)CN(C[C@@H](O)[C@H](Cc1ccccc1)NC(=O)[C@@H]1CN(c2cccc(C(F)(F)F)c2)C(=O)O1)S(=O)(=O)c1ccc(OC(F)(F)F)cc1` was tested, and the Ki [2] was 10 nM.
Compound `COc1cccc(S(=O)(=O)N(CC(C)C)C[C@@H](O)[C@H](Cc2ccccc2)NC(=O)[C@@H]2CN(c3ccc(C(C)=O)cc3)C(=O)O2)c1` has a Ki [2] of 0.84 nM.
`COc1ccc(S(=O)(=O)N(CC2CC2)C[C@@H](O)[C@H](Cc2ccccc2)NC(=O)[C@@H]2CN(c3ccc(F)c(F)c3)C(=O)O2)cc1` gave a Ki [2] of 0.58 nM.
Work on `COc1cccc(S(=O)(=O)N(CC2CCCO2)C[C@@H](O)[C@H](Cc2ccccc2)NC(=O)[C@@H]2CN(c3ccccc3)C(=O)O2)c1` (single isomer, unassigned) yielded a Ki [2] of 42 nM.
For `COc1cccc(S(=O)(=O)N(CC2CCCO2)C[C@@H](O)[C@H](Cc2ccccc2)NC(=O)[C@@H]2CN(c3cccc(F)c3)C(=O)O2)c1` (single isomer, unassigned), the Ki [2] was 150 nM.
